Data taken from ChEMBL document CHEMBL1121643, “Pyrazolo[5,1-b]quinazolin-9-ones: a new series of antiallergic agents” (1981).
The source made the active and inactive calls. No cut-off for these calls is given here.

Legend:
[1] = test system: Rattus norvegicus; test: Inhibition of passive cutaneous anaphylaxis (PCA) reaction in rats by intraperitoneal administration of 5 mg/kg; type: functional; details: ip
In short: (§1)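 Rats were sensitized by intradermal antiserum dilutions at several dorsal sites. After 48 h they were challenged iv with 1 mg ovalbumin in 1 mL saline containing 0.25% Evans blue. Drug was suspended in 1% gum tragacanth in saline and given ip or orally 10–15 min before challenge. Rats were killed 30 min later and the mean orthogonal wheal diameter was measured.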

[2] = test system: Rattus norvegicus; test: Inhibition of passive cutaneous anaphylaxis (PCA) reaction in rats, peroral administration 5 mg/kg; type: functional; details: route oral; in short: as §1
[3] = test system: Rattus norvegicus; test: Ability to inhibit the passive cutaneous anaphylaxis (PCA) reaction in rats by intravenous administration of 0.5 mg/kg; type: functional
In short: (§2)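 Rats were given intradermal antiserum dilutions on the back. At 48 h, drug dissolved in the challenge solution (1 mg ovalbumin, 0.25% Evans blue, 1 mL saline) was injected iv with the antigen; sodium bicarbonate in slight molar excess was used if needed. Wheal diameters were read 30 min later and plotted against antiserum concentration, with the least-squares line extrapolated to a zero-antiserum base value. Five rats per group.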

[4] = test system: Rattus norvegicus; test: Inhibition of the passive cutaneous anaphylaxis (PCA) reaction in rats by intravenous administration of 0.1 mg/kg; type: functional; in short: as §2
[5] = test system: Rattus norvegicus; test: Inhibition of the passive cutaneous anaphylaxis (PCA) reaction in rats by intravenous administration of 0.01 mg/kg; type: functional; in short: as §2
[6] = test system: Rattus norvegicus; test: Ability to inhibit the passive cutaneous anaphylaxis (PCA) reaction in rats by peroral administration of 2 mg/kg; type: functional; in short: as §1
[7] = test system: Rattus norvegicus; test: Ability to inhibit the passive cutaneous anaphylaxis (PCA) reaction in rats by intraperitoneal administration of 5 mg/kg; type: functional; details: ip; in short: as §1
[8] = test system: Rattus norvegicus; test: Ability to inhibit the passive cutaneous anaphylaxis (PCA) reaction in rats by peroral administration of 5 mg/kg; type: functional; details: route oral; in short: as §1
[9] = test system: Rattus norvegicus; test: Ability to inhibit the passive cutaneous anaphylaxis (PCA) reaction in rats by intraperitoneal administration of 1 mg/kg; type: functional; details: ip, read-out: Inhibition; in short: as §1
[10] = test system: Rattus norvegicus; test: Ability to inhibit the passive cutaneous anaphylaxis (PCA) reaction in rats by intravenous administration of 1.5 mg/kg; type: functional; in short: as §2
[11] = test system: Rattus norvegicus; test: Ability to inhibit the passive cutaneous anaphylaxis (PCA) reaction in rats by peroral administration; Inactive; type: functional, organism-based; in short: as §1
[12] = test system: Rattus norvegicus; test: Ability to inhibit the passive cutaneous anaphylaxis (PCA) reaction in rats by intravenous administration of 0.005 mg/kg; type: functional; in short: as §2
[13] = test system: Rattus norvegicus; test: Ability to inhibit the passive cutaneous anaphylaxis (PCA) reaction in rats by intravenous administration of 0.001 mg/kg; type: functional; in short: as §2
[14] = test system: Rattus norvegicus; test: Ability to inhibit the passive cutaneous anaphylaxis (PCA) reaction in rats by peroral administration of 10 mg/kg; type: functional; details: route oral; in short: as §1

Structure (SMILES): O=C(O)c1cc2nc3ccc(O)cc3c(O)n2n1
- inhibition in vivo at 5 mg/kg [1]: 100%
- inhibition in vivo at 5 mg/kg [2]: 0%

Structure (SMILES): O=C(O)c1ccc2nc3cc(C(=O)O)nn3c(O)c2c1
- inhibition in vivo at 5 mg/kg [1]: 21%
- inhibition in vivo at 5 mg/kg [2]: 7%

Structure (SMILES): COc1ccc2c(c1)c(=O)n1nc(-c3nn[nH]n3)cc1n2C
- inhibition in vivo at 0.5 mg/kg [3]: 100%
- inhibition in vivo at 5 mg/kg [1]: 100%
- inhibition in vivo at 5 mg/kg [2]: 0%

Structure (SMILES): O=C(O)c1cc2nc3ccc(Cl)cc3c(O)n2n1
- inhibition in vivo at 5 mg/kg [1]: 45%
- inhibition in vivo at 5 mg/kg [2]: 0%

Structure (SMILES): CC(=O)Nc1ccc2c(c1)c(=O)n1nc(C(=O)O)cc1n2C
- inhibition in vivo at 5 mg/kg [2]: 0%

Structure (SMILES): O=C(O)c1ccc2c(O)n3nc(C(=O)O)cc3nc2c1
- inhibition in vivo at 0.1 mg/kg [4]: 56%
- inhibition in vivo at 5 mg/kg [1]: 74%

Structure (SMILES): Cn1c2ccc(F)cc2c(=O)n2nc(-c3nn[nH]n3)cc12
- inhibition in vivo at 0.1 mg/kg [4]: 100%
- inhibition in vivo at 0.01 mg/kg [5]: 10%
- inhibition in vivo at 2 mg/kg ([6]; route oral): 27%
- inhibition in vivo at 5 mg/kg [1]: 100%
- inhibition in vivo at 5 mg/kg [2]: 8%

Structure (SMILES): CSc1ccc2nc3cc(C(=O)Nc4nn[nH]n4)nn3c(O)c2c1
- inhibition in vivo at 5 mg/kg [1]: 90%

Structure (SMILES): Cn1c2ccccc2c(=O)n2nc(-c3nn[nH]n3)cc12
- inhibition in vivo at 0.1 mg/kg [4]: 0%
- inhibition in vivo at 0.5 mg/kg [3]: 84%
- inhibition in vivo at 2 mg/kg ([6]; route oral): 52%
- inhibition in vivo at 5 mg/kg [1]: 91%
- inhibition in vivo at 5 mg/kg [2]: 0%

Structure (SMILES): Cc1ccc2c(c1)c(=O)n1nc(C(=O)O)cc1n2C
- inhibition in vivo at 0.5 mg/kg [3]: 55%
- inhibition in vivo at 2 mg/kg ([6]; route oral): 25%

Structure (SMILES): Cn1c2ccccc2c(=O)n2nc(C(=O)O)cc12
- inhibition in vivo at 5 mg/kg [7]: 100%
- inhibition in vivo at 0.5 mg/kg [3]: 100%
- inhibition in vivo at 5 mg/kg [8]: 40%

Structure (SMILES): CCn1c2ccc(Cl)cc2c(=O)n2nc(C(=O)O)cc12
- inhibition in vivo at 0.1 mg/kg [4]: 16%

Structure (SMILES): O=C(O)c1cc2nc3cccc(C(F)(F)F)c3c(O)n2n1
- inhibition in vivo at 5 mg/kg [1]: 100%
- inhibition in vivo at 5 mg/kg [2]: 10%

Structure (SMILES): COc1cc2nc3cc(C(=O)O)nn3c(O)c2cc1OC
- inhibition in vivo at 0.1 mg/kg [4]: 100%
- inhibition in vivo at 0.01 mg/kg [5]: 16%
- inhibition in vivo at 5 mg/kg [1]: 97%
- inhibition in vivo at 5 mg/kg [2]: 5%

Structure (SMILES): COc1cc2c(=O)n3nc(C(=O)O)cc3n(C)c2cc1OC
- inhibition in vivo at 5 mg/kg [1]: 100%
- inhibition in vivo at 5 mg/kg [2]: 6%

Structure (SMILES): CCCOc1cccc2c(=O)n3nc(C(=O)O)cc3n(CCC)c12
- inhibition in vivo at 5 mg/kg [1]: 72%

Structure (SMILES): Cn1c2ccc(Cl)cc2c(=O)n2nc(C(=O)O)cc12
- inhibition in vivo at 0.5 mg/kg [3]: 70%
- inhibition in vivo at 1 mg/kg [9]: 59%
- inhibition in vivo at 2 mg/kg ([6]; read-out: Inhibition, route oral): 9%

Structure (SMILES): Cn1c2ccc(N)cc2c(=O)n2nc(C(=O)O)cc12
- inhibition in vivo at 0.1 mg/kg [4]: 16%
- inhibition in vivo at 5 mg/kg [1]: 84%
- inhibition in vivo at 5 mg/kg [2]: 0%

Structure (SMILES): O=C(O)c1cc(=O)c2c(OCC(O)COc3cccc4oc(C(=O)O)cc(=O)c34)cccc2o1 [CROMOLYN SODIUM]
- inhibition in vivo at 1.5 mg/kg [10]: 50%
- inhibition [11]: inactive

Structure (SMILES): COc1cccc2c(O)n3nc(C(=O)Nc4nn[nH]n4)cc3nc12
- inhibition in vivo at 5 mg/kg [1]: 100%
- inhibition in vivo at 5 mg/kg [2]: 14%

Structure (SMILES): O=C(O)c1cc2n(Cc3ccccc3)c3ccc(Cl)cc3c(=O)n2n1
- inhibition in vivo at 5 mg/kg [2]: 7%

Structure (SMILES): COc1cc2nc3cc(C(=O)Nc4nn[nH]n4)nn3c(O)c2cc1OC
- inhibition in vivo at 5 mg/kg [1]: 100%
- inhibition in vivo at 5 mg/kg [2]: 0%

Structure (SMILES): Oc1c2ccccc2nc2cc(-c3nn[nH]n3)nn12
- inhibition in vivo at 5 mg/kg [1]: 26%
- inhibition in vivo at 5 mg/kg [2]: 0%

Structure (SMILES): O=C(Nc1nn[nH]n1)c1cc2nc3ccccc3c(O)n2n1
- inhibition in vivo at 5 mg/kg [1]: 100%
- inhibition in vivo at 5 mg/kg [2]: 1%

Structure (SMILES): Cc1ccc2nc3cc(C(=O)O)nn3c(O)c2c1
- inhibition in vivo at 5 mg/kg [1]: 100%
- inhibition in vivo at 5 mg/kg [2]: 0%

Structure (SMILES): COc1cccc2c(O)n3nc(C(=O)O)cc3nc12
- inhibition in vivo at 0.1 mg/kg [4]: 100%
- inhibition in vivo at 0.005 mg/kg [12]: 31%
- inhibition in vivo at 0.01 mg/kg [5]: 74%
- inhibition in vivo at 0.001 mg/kg [13]: 8%
- inhibition in vivo at 5 mg/kg [1]: 70%
- inhibition in vivo at 10 mg/kg [14]: 62%
- inhibition in vivo at 5 mg/kg [2]: 79%
